Bioassay records (PubChem)
Compounds with a hit are over-represented: about 4.5% of the library has one in this group of screens.
TAAR1 antagonist – human TAAR1 antagonists, primary screen, Fluo-8 calcium fluorescence, CHO RD-HGA16 cells | inhibition, % at 3 µM | AID 624466, 2012 | hit rate 1.5% among 360,000 | antagonist;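 active means inhibition above a per-plate cutoff, the mean inhibition of test compounds on that plate plus 3 SD, cut at about 49% in these data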
Target sequence (Q96RJ0 whole entry, looked up): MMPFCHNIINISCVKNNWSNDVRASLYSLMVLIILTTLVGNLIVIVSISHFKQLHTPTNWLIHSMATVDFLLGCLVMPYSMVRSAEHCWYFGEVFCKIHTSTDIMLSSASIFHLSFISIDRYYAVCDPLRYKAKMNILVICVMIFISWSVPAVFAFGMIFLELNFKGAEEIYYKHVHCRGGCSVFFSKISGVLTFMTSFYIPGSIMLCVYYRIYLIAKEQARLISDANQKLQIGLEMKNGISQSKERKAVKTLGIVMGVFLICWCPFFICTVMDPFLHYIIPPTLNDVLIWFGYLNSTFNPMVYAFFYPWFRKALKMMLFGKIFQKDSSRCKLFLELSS
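Assay system: CHO-derived RD-HGA16 cells stably expressing human TAAR1 plus Gα16. Timing: 140 s kinetic read after compound, 140 s after agonist. Technique: kinetic Fluo-8 calcium fluorescence measurement. Measure: % inhibition of agonist calcium response.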
OX1R antag-1 – OX1R (HCRTR1) antagonists, primary screen, fluorescence, CHO/OX1R cells, Fluo-8 calcium, orexin A | Orexin/Hypocretin receptor type 1 (Homo sapiens), O43613 | hit rate 0.43% among 330,000 | Fluo-8 calcium fluorescence | inhibition, % at 5 µM;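 active means inhibition above its plate's threshold, mean inhibition of all tested compounds on the plate plus 3 SD, cut at about 37% in these data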
TAAR1 ag – human TAAR1 agonists, primary screen, Fluo-8 calcium fluorescence, CHO RD-HGA16 cells; hit rate 0.99% among 360,000; activation, % at 3 µM; Trace amine-associated receptor 1 (Homo sapiens), Q96RJ0; vehicle wells 0%, saturating PEA agonist 100%;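 active means activation above the mean activation of all test compounds in the run plus 3 SD, cut at about 38% in these data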
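Test system: RD-HGA16 (CHO) cells co-expressing Gα16 and hTAAR1 | Doses: Single dose, 3 µM | Schedule: 17-24 h seeding, 75 min 37 °C dye, 30 min RT | Evaluation: % activation from peak over basal fluorescence ratio, DMSO-to-PEA scaled | Technique: Kinetic Fluo-8 calcium fluorescence | Benchmarks: Low control DMSO, high control PEA (EC100)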
OX1R antag-2 – antagonists of human orexin 1 receptor (OX1R); Orexin/Hypocretin receptor type 1 (Homo sapiens), O43613; OX1R-expressing cells, FRET antagonist read-out; inhibition, % at 6.6 µM; hit rate 1.8% among 330,000; in the data active means inhibition mostly above about 38%, no sharp cut-off; inactive means mostly below about 40%
GPR7 antagonist – GPR7 receptor antagonists, primary screen, cell-based, fluorescence, single concentration; Neuropeptides B/W receptor type 1 (Homo sapiens), P48145; GPR7-expressing cells, fluorescence antagonist assay; inhibition, % at 4.4 µM; hit rate 1.1% among 290,000; in the data active means inhibition above about 16%, passing the limit was not always enough;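 further: cells stimulated with the agonist NPW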
Target sequence (P48145 whole entry, looked up): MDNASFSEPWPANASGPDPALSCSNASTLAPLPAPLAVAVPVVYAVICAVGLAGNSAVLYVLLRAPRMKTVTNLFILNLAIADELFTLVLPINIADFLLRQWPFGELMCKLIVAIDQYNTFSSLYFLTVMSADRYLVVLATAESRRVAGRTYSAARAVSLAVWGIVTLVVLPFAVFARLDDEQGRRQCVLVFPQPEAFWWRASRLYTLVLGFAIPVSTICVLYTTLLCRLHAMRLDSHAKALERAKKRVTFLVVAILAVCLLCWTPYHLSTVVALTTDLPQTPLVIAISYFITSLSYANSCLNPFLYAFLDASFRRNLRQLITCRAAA
CHO parental Ca – ATP-evoked calcium signal inhibitors, parental CHO, primary screen, counter-screen for OX1R antagonist project, cell-based, fluorescence, Fluo-8 calcium dye. hit rate 0.63% among 330,000. inhibition, % at 5.6 µM. parental CHO-K1, ATP-induced calcium, Fluo-8 fluorescence;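 active means inhibition above that plate's mean sample inhibition plus 3 SD, cut at about 26% in these data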
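Test system: untransfected parental CHO cell line; also added: ATP stimulus; dosing: 5.6 µM, single dose; signal: calcium-sensitive Fluo-8 fluorescence; measure: percent inhibition of ATP-evoked calcium rise, normalized to controls; benchmarks: low control ATP plus DMSO, high control DMSO only; replication: one well per compound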
Large screens that a line does not name were inactive.

COCCCNC1=C(Cl)C(=O)c2ccccc2C1=O	OX1R antag-2 56
COc1ccccc1-c1noc(CCC(=O)Nc2cccnc2)n1	none (no result: OX1R antag-1, OX1R antag-2, GPR7 antagonist, CHO parental Ca)
COc1ccccc1C1(O)CCN(CC(=O)Nc2nc(-c3ccccc3)cs2)CC1	TAAR1 antagonist 53
Cc1ccc2c(COC(=O)c3ccccc3OC(F)F)cc(=O)oc2c1	TAAR1 antagonist 54
Cc1ccc(Cl)cc1NC(=O)OCCN(C)C(=O)Nc1cc(Cl)ccc1C	none (no result: OX1R antag-1, OX1R antag-2, GPR7 antagonist, CHO parental Ca)
CCCC(C)CO (stereo unspecified)	none (no result: GPR7 antagonist)
CCCN1C(=O)c2cc(C(=O)Nc3cccc(C(C)=O)c3)ccc2C1Nc1cccc(C(C)=O)c1 (stereo unspecified)	TAAR1 antagonist 74
COc1cccc2cc(C(=O)NCC3CCCO3)c(=O)oc12 (stereo unspecified)	OX1R antag-2 77
O=[N+]([O-])c1ccc2nonc2c1Nc1cccc(F)c1	none
COc1cc(/C=N/Nc2nc3ccccc3[nH]2)ccc1O	TAAR1 ag 42
COc1cccc(/C=N/NC(=O)c2cc3c(OC)cccc3[nH]2)c1OC	TAAR1 antagonist 55, OX1R antag-2 67
COc1ccccc1N(CC(=O)NCCSc1ccccc1)S(C)(=O)=O	none
COc1ccc(CN(C)CCCn2cnc3c(OCc4ccccc4)ncnc32)cc1	none (no result: OX1R antag-1, OX1R antag-2, GPR7 antagonist, CHO parental Ca)
O=C(O)CSCC(=O)Nc1ccc(-c2nc3ccccc3s2)cc1	none
CCOC(=O)c1nc(Nc2ccc(Nc3ccccc3)cc2)c2ccccc2n1	TAAR1 antagonist 63 (no result: OX1R antag-1, OX1R antag-2, CHO parental Ca)
CC(C)c1ccc(NC(=O)N2CCc3ccccc3C2)cc1	GPR7 antagonist 41
CCc1ccccc1N1C(=O)CN(Cc2cc(OC)c(OC)c(OC)c2)C1=S	OX1R antag-2 37
O=C1/C(=C/c2ccccc2)Nc2ccccc21	OX1R antag-1 50, CHO parental Ca 36
CCCCNC(=O)C1c2ccccc2OCC(=O)N1Cc1ccccn1 (stereo unspecified)	none (no result: OX1R antag-1, OX1R antag-2, GPR7 antagonist, CHO parental Ca)
O=C(CN1C(=O)/C(=C\c2ccccc2Cl)Oc2ccccc21)NCc1cccnc1	OX1R antag-2 72
COCCCNc1ccn2nc(-c3ccc(OCc4ccccc4)cc3)cc2n1	TAAR1 antagonist 56.3 (no result: OX1R antag-1, OX1R antag-2, GPR7 antagonist, CHO parental Ca)
CCOC(=O)CN1C(=O)[C@]2(OCCC=C[C@H]2C)c2ccccc21	none (no result: OX1R antag-1, OX1R antag-2, GPR7 antagonist, CHO parental Ca)
Nc1nn(-c2ccccc2)c(N)c1N=Nc1cccc(F)c1	none
CCCCn1nc(CC(=O)NCCN(CC)CC)c2ccccc2c1=O	none
Cc1ccc(-c2csc(NC(=O)c3cc([N+](=O)[O-])ccc3N3CCOCC3)n2)cc1	none
O=C(/C=C/c1ccc(Cl)cc1Cl)NCCSCc1ccccc1	none
Cc1ccc2cccc(NC(=S)NC(=O)c3ccn(C)n3)c2n1	OX1R antag-2 65
COC(=O)/C=C1\SC(=Nc2ccc(Cl)c(Cl)c2)NC1=O	none
CC(C)(C)c1ccc(NC(=O)COC(=O)C2(C)CC2(Cl)Cl)cc1 (stereo unspecified)	TAAR1 antagonist 52
COc1cccc(/C=N/NC(=O)c2ccc(OCc3cccc(Br)c3)cc2)c1	TAAR1 antagonist 52
CCc1ccc(NC(=O)C2CCN(c3ncnc4c3nc3n4CCCCC3)CC2)cc1	none
COC(=O)CCC[C@H](C)[C@@H](NS(=O)(=O)c1ccc(C)cc1)C(C)(C)C	none (no result: OX1R antag-1, OX1R antag-2, GPR7 antagonist, CHO parental Ca)
COC(=O)c1cnc(Nc2nc(CN)cs2)nc1C(F)(F)F	none (no result: OX1R antag-1, OX1R antag-2, GPR7 antagonist, CHO parental Ca)
C=CCOc1ccc(/C=N/NC(=O)c2cc3c(OC)cc(OC)cc3[nH]2)cc1	OX1R antag-2 48
COc1ccc(N(CC(=O)Nc2ccc(Cc3ccncc3)cc2)S(=O)(=O)c2ccccc2)cc1	none
O=C(C1CCCN(c2ncnc3c2nc2n3CCCCC2)C1)N1CCN(c2cccc(Cl)c2)CC1 (stereo unspecified)	TAAR1 antagonist 88, TAAR1 ag 40
Nc1nc(CN2CCN(c3ccccc3)CC2)nc(N2CCCc3ccccc32)n1	none
COCCCNc1c2c3c(cccc3[nH]c1=O)C(=O)c1ccccc1-2	TAAR1 antagonist 79, OX1R antag-1 95, TAAR1 ag 218, OX1R antag-2 56, CHO parental Ca 89
CN(C)S(=O)(=O)c1cccc(N=c2scc(-c3ccc4c(c3)NC(=O)CO4)n2CC2CCCO2)c1 (stereo unspecified)	TAAR1 antagonist 53
COc1cc(/C=N/NC(=O)c2cccc(C(=O)N/N=C/c3ccc(O)c(OC)c3)n2)ccc1O	none (no result: OX1R antag-1, OX1R antag-2, CHO parental Ca)
CCOC(=O)c1c2c3c(cccc3n(C)c1=O)C(=O)c1ccccc1-2	none
Cn1c(SCC(=O)Nc2sccc2C#N)nnc1C1CC1	none (no result: GPR7 antagonist)
CCN(CC)S(=O)(=O)c1cc(NC(=O)CNc2cccc(S(=O)(=O)N3CCCC3)c2)ccc1C	CHO parental Ca 45.4 (no result: TAAR1 antagonist, TAAR1 ag, GPR7 antagonist)
O=C1CN(C(=O)c2ccccc2Br)C(c2ccc(F)cc2)c2cc(F)ccc2N1 (stereo unspecified)	TAAR1 ag 41
